SMILES strings stand for the structures. Calls of active or inactive are those of the source. The rule behind the calls is not given here. Where a SMILES comes first, the peptide text is derived from it. The star is where a group is joined. X1 = CCOC(=O)/C=C/[C@H](CO)N*

Holding throughout (details): Clostridioides difficile
For test [1], the target named is T1, Precursor of the S-layer proteins (Clostridium difficile (strain 630)) (UniProt Q183M8).
T1 sequence (whole entry): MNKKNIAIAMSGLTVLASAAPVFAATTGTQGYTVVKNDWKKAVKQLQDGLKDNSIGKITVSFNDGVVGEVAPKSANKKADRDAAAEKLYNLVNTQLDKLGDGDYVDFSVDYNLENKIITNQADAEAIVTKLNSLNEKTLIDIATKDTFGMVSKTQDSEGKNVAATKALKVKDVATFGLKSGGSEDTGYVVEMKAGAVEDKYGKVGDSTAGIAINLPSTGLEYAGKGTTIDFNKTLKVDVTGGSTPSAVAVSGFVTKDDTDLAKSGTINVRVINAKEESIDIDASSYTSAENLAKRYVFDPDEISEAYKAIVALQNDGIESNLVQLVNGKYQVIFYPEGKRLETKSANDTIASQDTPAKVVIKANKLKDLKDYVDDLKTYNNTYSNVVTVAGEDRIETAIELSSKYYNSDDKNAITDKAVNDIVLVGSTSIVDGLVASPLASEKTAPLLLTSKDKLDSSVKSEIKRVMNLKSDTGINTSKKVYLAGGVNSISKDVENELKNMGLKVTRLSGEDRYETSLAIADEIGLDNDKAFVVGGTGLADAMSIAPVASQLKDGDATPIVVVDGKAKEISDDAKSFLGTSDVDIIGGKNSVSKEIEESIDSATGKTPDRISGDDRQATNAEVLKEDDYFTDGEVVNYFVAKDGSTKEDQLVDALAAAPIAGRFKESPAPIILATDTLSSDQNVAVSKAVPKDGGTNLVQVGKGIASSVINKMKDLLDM
Briefly: Inhibition of Clostridium difficile 630 S-layer processing of slpA at 100 uM by Western blot analysis. The procedure, abridged:
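C. difficile strain 630 grown overnight (16 h), anaerobic, 37 °C, in BHI with compound at 100 µM or DMSO vehicle. Surface layer proteins extracted with 0.2 M glycine–HCl pH 2.2 (30 min, room temperature), run on SDS–PAGE and semi-dry blotted to PVDF. Probed with rabbit anti-LMW SLP (1/200,000), then goat anti-rabbit-HRP (1/2000). Chemiluminescence read-out.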
A general note: Immunoblotting shows a protein as a band on a membrane.

The target of test [2] is T2, Cell surface protein (Clostridium difficile (strain 630)) (UniProt Q183M1).
T2 sequence (whole entry): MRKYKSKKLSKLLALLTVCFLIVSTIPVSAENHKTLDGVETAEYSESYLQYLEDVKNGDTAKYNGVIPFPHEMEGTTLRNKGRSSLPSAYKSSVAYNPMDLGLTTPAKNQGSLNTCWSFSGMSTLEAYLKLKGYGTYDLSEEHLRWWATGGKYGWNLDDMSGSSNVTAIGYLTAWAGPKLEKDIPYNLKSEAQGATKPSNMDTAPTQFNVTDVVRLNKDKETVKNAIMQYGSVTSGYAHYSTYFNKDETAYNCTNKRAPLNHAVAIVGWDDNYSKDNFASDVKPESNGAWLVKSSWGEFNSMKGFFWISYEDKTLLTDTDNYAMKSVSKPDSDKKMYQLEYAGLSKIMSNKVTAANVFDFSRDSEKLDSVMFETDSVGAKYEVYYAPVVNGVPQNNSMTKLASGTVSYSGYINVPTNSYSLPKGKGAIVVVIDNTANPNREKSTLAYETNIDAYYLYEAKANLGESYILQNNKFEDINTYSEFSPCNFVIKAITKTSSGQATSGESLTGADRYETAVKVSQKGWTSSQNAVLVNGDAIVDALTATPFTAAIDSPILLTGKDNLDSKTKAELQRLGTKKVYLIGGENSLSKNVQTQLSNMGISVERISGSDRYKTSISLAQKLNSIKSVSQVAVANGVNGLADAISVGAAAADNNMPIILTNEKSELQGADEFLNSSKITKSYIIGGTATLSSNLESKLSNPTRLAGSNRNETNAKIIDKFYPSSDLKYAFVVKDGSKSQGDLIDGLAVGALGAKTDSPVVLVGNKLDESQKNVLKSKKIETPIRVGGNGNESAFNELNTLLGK
Briefly: Binding affinity to Clostridium difficile 630 cwp84 at 74 kDa by Western blot analysis.

For test [3], the target named is T2, Cell surface protein (Clostridium difficile (strain 630)). Put plainly: Binding affinity to Clostridium difficile 630 higher molecular weight cwp84 by Western blot analysis.
For test [4] the target is unchanged. Briefly: Binding affinity to Clostridium difficile 630 cwp84 at lower band by Western blot analysis.

Take `CC(C)C[C@H](NC(=O)CCl)C(=O)N[C@@H](CCCNC(=N)N)C(=O)NCCOCCOCCOCCNC(=O)CCCC[C@@H]1SC[C@@H]2NC(=O)N[C@@H]21`: the inhibition entry in test [1] is “Active”. In addition, the result in test [2] and in test [3] was Active.

Consider `CCOC(=O)/C=C/C(=O)N[C@@H](CCCNC(=N)N)C(=O)NCCOCCOCCOCCNC(=O)CCCC[C@@H]1SC[C@@H]2NC(=O)N[C@@H]21`, for which, in test [1], the inhibition entry is “inactive”.

Take `CCOC(=O)/C=C/[C@H](CO)NC(=O)[C@H](CC(C)C)NC(=O)[C@H](CCCCNC(=O)CCCC[C@@H]1SC[C@@H]2NC(=O)N[C@@H]21)NC(C)=O`: the inhibition entry in test [1] was “Active”. Further, the outcome in test [4] was Active. Besides, the result in test [3] was inactive.

As to `CC(C)C[C@H](NC(=O)CF)C(=O)N[C@@H](CCCNC(=N)N)C(=O)NCCOCCOCCOCCNC(=O)CCCC[C@@H]1SC[C@@H]2NC(=O)N[C@@H]21`, the inhibition result in test [1] was “inactive”.

`CCOC(=O)/C=C/C(=O)N[C@@H](CC(C)C)C(=O)N[C@@H](CCCNC(=N)N)C(=O)NCCOCCOCCOCCNC(=O)CCCC[C@@H]1SC[C@@H]2NC(=O)N[C@@H]21`: the inhibition entry in test [1] was “inactive”.

Turning to `CCOC(=O)/C=C/C(=O)N[C@@H](CO)C(=O)NCCOCCOCCOCCNC(=O)CCCC[C@@H]1SC[C@@H]2NC(=O)N[C@@H]21`, the inhibition result in test [1] was “inactive”.

Regarding `CCOC(=O)/C=C/[C@H](CO)NC(=O)[C@H](CCCCN)NC(=O)[C@@H](NC(=O)[C@H](CCC(=O)O)NC(=O)[C@H](CC(C)C)NC(C)=O)[C@@H](C)O` (Ac-LETK-X1), in test [1], the inhibition result was “Active”.

In the case of `CCOC(=O)/C=C/C(=O)N[C@@H](C)C(=O)NCCOCCOCCOCCNC(=O)CCCC[C@@H]1SC[C@@H]2NC(=O)N[C@@H]21`, the inhibition entry in test [1] is “inactive”.

Consider `C[C@H](NC(=O)CCl)C(=O)NCCOCCOCCOCCNC(=O)CCCC[C@@H]1SC[C@@H]2NC(=O)N[C@@H]21`, for which the inhibition entry in test [1] is “Active”.

For `CCOC(=O)/C=C/[C@H](CO)NC(=O)[C@H](Cc1ccc(O)cc1)NC(=O)[C@H](CCCCNC(=O)CCCC[C@@H]1SC[C@@H]2NC(=O)N[C@@H]21)NC(C)=O`, the inhibition entry in test [1] is “Active”. Further, the result in test [4] was Active. The outcome in test [3] was inactive.

`C[C@H](NC(=O)CF)C(=O)NCCOCCOCCOCCNC(=O)CCCC[C@@H]1SC[C@@H]2NC(=O)N[C@@H]21`: in test [1], the inhibition entry was “inactive”.

As to `N=C(N)NCCC[C@H](NC(=O)CCl)C(=O)NCCOCCOCCOCCNC(=O)CCCC[C@@H]1SC[C@@H]2NC(=O)N[C@@H]21`, the inhibition entry in test [1] was “Active”.

Regarding `O=C(CCCC[C@@H]1SC[C@@H]2NC(=O)N[C@@H]21)NCCOCCOCCOCCNC(=O)[C@H](CO)NC(=O)CCl`, in test [1], the inhibition result is “Active”.

Consider `O=C(CCCC[C@@H]1SC[C@@H]2NC(=O)N[C@@H]21)NCCOCCOCCOCCNC(=O)[C@H](CO)NC(=O)CF`, for which, in test [1], the inhibition entry was “inactive”.

As for `N=C(N)NCCC[C@H](NC(=O)CF)C(=O)NCCOCCOCCOCCNC(=O)CCCC[C@@H]1SC[C@@H]2NC(=O)N[C@@H]21`, the inhibition entry in test [1] was “inactive”.

For the origin of these results see ChEMBL document CHEMBL1938348, “Novel inhibitors of surface layer processing in Clostridium difficile” (Bioorg Med Chem, 2012).
